This is an account of results in ChEMBL document CHEMBL2331205, “Anti-hepatitis B virus and anti-cancer activities of novel isoflavone analogs” (Eur J Med Chem, 2013).

Some results are limits rather than exact numbers.

By IC50 is commonly meant the concentration that inhibits the measured activity by half. As usually defined, the CC50 is the concentration that lowers cell viability or growth by half. A low value points to harm at low concentration.

The nature of series [1]: Growth inhibition of human QGY7701 cells after 48 hrs by MTT assay. In kind it is functional. As to conditions: QGY7701, 48 h. Put shortly: (§1)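 Cells seeded at 8000/well, treated 24 h later in duplicate with a range of concentrations (DMSO stock 10 g/L diluted in fresh medium), 48 h at 37 °C, 5% CO2. MTT (5 mg/ml in PBS) added for 4 h, formazan dissolved in DMSO, absorbance read at 570 nm. IC50 is the concentration giving 50% survival.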
(In general: Formazan colour is commonly taken as a measure of viable cells.)

The subject of series [2] is HeLa. Briefly: Growth inhibition of human HeLa cells after 48 hrs by MTT assay. In kind it is functional, cell-based. Put shortly: as §1
Series [3] in a line: Selectivity index, ratio of CC50 for human HepG2(2.2.15) cells to IC50 for HBV infected in human HepG2(2.2.15) cells assessed as inhibition of HBsAg production. In kind it is functional. Put shortly:
(§2)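 Selectivity index calculated as CC50 in HepG2 2.2.15 cells (MTT, 9-day exposure) divided by IC50 for HBeAg or HBsAg reduction (ELISA of 9-day supernatants).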

For series [4], the system named is A549. Nature of the series: Growth inhibition of human A549 cells after 48 hrs by MTT assay. In kind it is functional, cell-based. To be noted: A549, 48 h. Summed up: as §1
Series [5] in a line: Selectivity index, ratio of CC50 for human HepG2(2.2.15) cells to IC50 for HBV infected in human HepG2(2.2.15) cells assessed as inhibition of HBeAg production. The format is functional. Put shortly: as §2
Series [6] relates to Huh-7. Nature of the series: Growth inhibition of human HuH7 cells after 48 hrs by MTT assay. In kind it is functional, cell-based. To be noted: Huh-7, 48 h. Put shortly: as §1
The nature of series [7]: Selectivity index, ratio of CC50 for human HepG2(2.2.15) cells to IC50 for HBV infected in human HepG2(2.2.15) cells assessed as inhibition of viral replication. In kind it is functional. Put shortly: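 Selectivity index calculated as CC50 in HepG2 2.2.15 cells (MTT, 9-day exposure) divided by IC50 for HBV DNA reduction measured by fluorescence PCR after 9 days.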
The subject of series [8] is Huh-7. Briefly: Ratio of 5-Fu IC50 to compound IC50 for human HuH7 cells after 48 hrs by MTT assay. In kind it is functional.
A short description of series [9]: Cytotoxicity against human HepG2(2.2.15) cells compound treated for 48 hrs followed by incubation for 9 days by MTT assay. The format is cell-based. Put shortly: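 HepG2 2.2.15 cells kept 48 h in plates before adding compounds (DMSO stocks serially diluted in medium), then incubated at 37 °C for 9 days. Media-only wells as blank. MTT (5 g/L) added 4 h before lysis in 10% SDS/50% DMF, pH 7.2; OD at 570 nm gives percent cell death; CC50 derived.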

Series [10] relates to Hepatitis B virus. Briefly: Antiviral activity against HBV infected in human HepG2(2.2.15) cells assessed as inhibition of HBeAg production after 9 days by ELISA. The format is functional, organism-based. To be noted: HepG2 2.2.15, 216 h. Summed up:
(§3)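 HepG2 2.2.15 cells (HBV-producing) given a range of compound concentrations for nine days; culture supernatants collected and HBsAg or HBeAg levels measured by ELISA. IC50 taken as the concentration giving 50% inhibition of antigen level.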
(In general: In an ELISA, binding on a coated surface is turned into a signal by an enzyme label.)

The subject of series [11] is Hepatitis B virus. Nature of the series: Antiviral activity against HBV infected in human HepG2(2.2.15) cells assessed as inhibition of viral replication after 9 days by fluorescence PCR method. The format is functional, organism-based. As to conditions: HepG2 2.2.15, 216 h. Put shortly:
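HepG2 2.2.15 cells given a range of compound concentrations for nine days; HBV DNA quantified by fluorescence PCR. IC50 taken as the concentration giving 50% inhibition of HBV DNA replication.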

Series [12] is described as follows: Growth inhibition of human L02 cells after 48 hrs by MTT assay. In kind it is functional, cell-based. To be noted: L02, 48 h. Summed up: as §1
Series [13] concerns Hepatitis B virus. Nature of the series: Antiviral activity against HBV infected in human HepG2(2.2.15) cells assessed as inhibition of HBsAg production after 9 days by ELISA. The format is functional, organism-based. As to conditions: HepG2 2.2.15, 216 h. Summed up: as §3

As to `O=C(/C=C/c1coc2cc(O)ccc2c1=O)Nc1ccccc1`, the IC50 in series [1] stood at 17.9 µM; in series [2], 9.7 µM; in [4] it was 24.4 µM; in series [6], 3.88 µM; in series [10], 13.4 µM; in series [11] it was 29 µM. Moreover, the IC50 is greater than 200 µM in series [12] and 45.5 µM in series [13]. In addition, the “Ratio CC50/IC50” value is recorded as 18.02 in series [3], 61.12 in series [5] and 28.29 in series [7]. Besides, in series [8], the “Ratio IC50” value is listed as 4. The same compound yielded a CC50 at 48 h in series [9] of 821 µM.
